Measured values reported in ChEMBL document CHEMBL1649097, “Kinase inhibition by deoxy analogues of the resorcylic lactone L-783277” (ACS Med Chem Lett, 2011).

Tests used:
Plasma [1] = test: Metabolic stability in mouse plasma assessed as compound conversion to metabolite C7'-C8' E isomer; type: ADME, cell-free
Blood = test: Metabolic stability in mouse blood assessed as compound conversion to metabolite C7'-C8' E isomer; type: ADME, tissue-based
Plasma [2] = test: Metabolic stability in human plasma assessed as compound conversion to metabolite C7'-C8' E isomer at 55 uM after 20 mins at 37 degC; type: ADME, cell-free
[3] = molecular target: ALK tyrosine kinase receptor (Homo sapiens, UniProt Q9UM73); test: Inhibition of ALK by TR-FRET based LanthaScreen assay
How it was run: (§1)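 TR-FRET LanthaScreen kinase assay with phosphorylation of a substrate; FGFR3 used as the K651E mutant. IC50 derived from two independent experiments; for some compounds, ALK and cKIT values are averages ± SDs of three independent experiments.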

[4] = molecular target: Mitogen-activated protein kinase 1 (Homo sapiens, UniProt P28482); test: Inhibition of ERK2 by Caliper mobility shift assay
How it was run: (§2)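 Caliper mobility shift kinase assay with phosphorylation of a substrate; IC50 derived from two independent experiments.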

Ephrin type-B receptor 4 = molecular target: T1, Ephrin type-B receptor 4 (Homo sapiens, UniProt P54760); test: Inhibition of EPHB4 by TR-FRET based LanthaScreen assay
T1 sequence (P54760 whole entry): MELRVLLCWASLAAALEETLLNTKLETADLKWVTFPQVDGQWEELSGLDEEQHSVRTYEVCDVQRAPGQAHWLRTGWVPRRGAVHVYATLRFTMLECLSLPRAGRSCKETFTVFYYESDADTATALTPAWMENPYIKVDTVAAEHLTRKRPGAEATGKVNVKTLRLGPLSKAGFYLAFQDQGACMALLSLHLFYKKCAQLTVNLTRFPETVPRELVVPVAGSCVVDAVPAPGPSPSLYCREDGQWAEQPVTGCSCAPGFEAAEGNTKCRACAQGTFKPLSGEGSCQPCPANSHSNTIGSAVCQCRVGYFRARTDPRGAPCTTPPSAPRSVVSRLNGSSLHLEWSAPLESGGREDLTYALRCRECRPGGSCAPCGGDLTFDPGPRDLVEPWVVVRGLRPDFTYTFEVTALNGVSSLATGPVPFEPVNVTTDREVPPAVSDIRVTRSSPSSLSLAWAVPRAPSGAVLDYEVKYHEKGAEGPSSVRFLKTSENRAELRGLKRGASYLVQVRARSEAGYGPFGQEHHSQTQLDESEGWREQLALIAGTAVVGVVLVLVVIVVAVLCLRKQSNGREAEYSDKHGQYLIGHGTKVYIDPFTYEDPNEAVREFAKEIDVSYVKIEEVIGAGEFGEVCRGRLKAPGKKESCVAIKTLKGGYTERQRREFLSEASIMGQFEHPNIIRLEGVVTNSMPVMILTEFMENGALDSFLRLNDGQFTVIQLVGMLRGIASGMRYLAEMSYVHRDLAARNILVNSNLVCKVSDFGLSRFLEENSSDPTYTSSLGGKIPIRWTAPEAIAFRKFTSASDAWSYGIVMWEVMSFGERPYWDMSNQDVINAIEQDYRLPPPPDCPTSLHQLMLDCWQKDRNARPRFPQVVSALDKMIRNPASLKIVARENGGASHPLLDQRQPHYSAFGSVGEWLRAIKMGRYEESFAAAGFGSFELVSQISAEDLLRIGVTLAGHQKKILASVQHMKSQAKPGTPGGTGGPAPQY
How it was run: (§3)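 LanthaScreen TR-FRET kinase format, run per the group's earlier protocol. IC50 from two independent experiments; for some compounds, PDGFRα and VEGFR2 values are means ± SD of three independent runs. The FGFR3 used was the K651E mutant.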

[5] = molecular target: Mast/stem cell growth factor receptor Kit (Homo sapiens, UniProt P10721); test: Inhibition of cKIT by TR-FRET based LanthaScreen assay; how it was run: as §1
[6] = molecular target: Tyrosine-protein kinase Lck (Homo sapiens, UniProt P06239); test: Inhibition of LCK by TR-FRET based LanthaScreen assay
[7] = molecular target: MAP kinase-interacting serine/threonine-protein kinase 2 (Homo sapiens, UniProt Q9HBH9); test: Inhibition of MNK2 by TR-FRET based LanthaScreen assay; how it was run: as §1
[8] = molecular target: Platelet-derived growth factor receptor alpha (Homo sapiens, UniProt P16234, V561D); test: Inhibition of PDGFRalpha V561D mutant by TR-FRET based LanthaScreen assay; how it was run: as §3
[9] = molecular target: Proto-oncogene tyrosine-protein kinase receptor Ret (Homo sapiens, UniProt P07949); test: Inhibition of RET by TR-FRET based LanthaScreen assay; how it was run: as §3
[10] = molecular target: Non-receptor tyrosine-protein kinase TYK2 (Homo sapiens, UniProt P29597); test: Inhibition of TYK2 by TR-FRET based LanthaScreen assay; how it was run: as §3
[11] = molecular target: T2, Vascular endothelial growth factor receptor 2 (Homo sapiens, UniProt P35968); test: Inhibition of VEGFR2 by TR-FRET based LanthaScreen assay; how it was run: as §3
Aurora kinase A = Aurora kinase A (Homo sapiens, UniProt O14965); test: Inhibition of Aurora A kinase by Caliper mobility shift assay
How it was run: (§4)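 Caliper microfluidic mobility shift readout of substrate phosphorylation, run per the group's earlier kinase protocol. IC50 taken from two independent experiments.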

[12] = molecular target: Tyrosine-protein kinase receptor UFO (Homo sapiens, UniProt P30530); test: Inhibition of Axl by TR-FRET based LanthaScreen assay; how it was run: as §3
[13] = molecular target: Cyclin-dependent kinase 2 (Homo sapiens, UniProt P24941); test: Inhibition of CDK2A by Caliper mobility shift assay; how it was run: as §4
[14] = Inhibition of CDK4D1 by Caliper mobility shift assay; how it was run: as §2
[15] = molecular target: Tyrosine-protein kinase ZAP-70 (Homo sapiens, UniProt P43403); test: Inhibition of ZAP70 by TR-FRET based LanthaScreen assay; how it was run: as §3
[16] = Inhibition of COT1 by Caliper mobility shift assay; how it was run: as §2
Ephrin type-A receptor 4 = Ephrin type-A receptor 4 (Homo sapiens, UniProt P54764); test: Inhibition of EPHA4 by TR-FRET based LanthaScreen assay; how it was run: as §3
[17] = molecular target: Fibroblast growth factor receptor 3 (Homo sapiens, UniProt P22607); test: Inhibition of FGFR3 by TR-FRET based LanthaScreen assay; how it was run: as §3
[18] = molecular target: Glycogen synthase kinase-3 beta (Homo sapiens, UniProt P49841); test: Inhibition of GSK3-beta by TR-FRET based LanthaScreen assay; how it was run: as §3
[19] = molecular target: Receptor tyrosine-protein kinase erbB-2 (Homo sapiens, UniProt P04626); test: Inhibition of HER2 by TR-FRET based LanthaScreen assay; how it was run: as §3
[20] = molecular target: Hepatocyte growth factor receptor (Homo sapiens, UniProt P08581); test: Inhibition of HGFR by TR-FRET based LanthaScreen assay; how it was run: as §3
[21] = molecular target: Insulin-like growth factor 1 receptor (Homo sapiens, UniProt P08069); test: Inhibition of IGF1R by TR-FRET based LanthaScreen assay; how it was run: as §3
Insulin receptor = Insulin receptor (Homo sapiens, UniProt P06213); test: Inhibition of INSR by TR-FRET based LanthaScreen assay; how it was run: as §3
[22] = molecular target: Tyrosine-protein kinase JAK1 (Homo sapiens, UniProt P23458); test: Inhibition of JAK1 by TR-FRET based LanthaScreen assay
[23] = molecular target: Tyrosine-protein kinase JAK2 (Homo sapiens, UniProt O60674); test: Inhibition of JAK2 by TR-FRET based LanthaScreen assay
[24] = molecular target: Tyrosine-protein kinase JAK3 (Homo sapiens, UniProt P52333); test: Inhibition of JAK3 by Caliper mobility shift assay; how it was run: as §4
[25] = Inhibition of PKAtau by TR-FRET based LanthaScreen assay; how it was run: as §1
[26] = molecular target: Serine/threonine-protein kinase N1 (Homo sapiens, UniProt Q16512); test: Inhibition of PKN1 by Caliper mobility shift assay; how it was run: as §4
[27] = molecular target: Serine/threonine-protein kinase N2 (Homo sapiens, UniProt Q16513); test: Inhibition of PKN2 by Caliper mobility shift assay; how it was run: as §4
[28] = molecular target: Rho-associated protein kinase 2 (Homo sapiens, UniProt O75116); test: Inhibition of ROCK2 by Caliper mobility shift assay; how it was run: as §4
[29] = molecular target: Tyrosine-protein kinase ABL1 (Homo sapiens, UniProt P00519, T315I); test: Inhibition of cABL T315I mutant by Caliper mobility shift assay; how it was run: as §4
[30] = molecular target: Mitogen-activated protein kinase 14 (Homo sapiens, UniProt Q16539); test: Inhibition of p38alpha by Caliper mobility shift assay; how it was run: as §4
[31] = molecular target: cAMP-dependent protein kinase catalytic subunit alpha (Homo sapiens, UniProt P17612); test: Inhibition of PKAalpha by TR-FRET LanthaScreen assay
[32] = molecular target: Dual specificity mitogen-activated protein kinase kinase 2 (Homo sapiens, UniProt P36507); test: Inhibition of MEK2 by TR-FRET based LanthaScreen assay; how it was run: as §3
[33] = molecular target: MAP kinase-activated protein kinase 5 (Homo sapiens, UniProt Q8IW41); test: Inhibition of MK5 by TR-FRET based LanthaScreen assay; how it was run: as §3
[34] = molecular target: Tyrosine-protein kinase BTK (Homo sapiens, UniProt Q06187); test: Inhibition of BTK by TR-FRET based LanthaScreen assay
[35] = molecular target: T2, Vascular endothelial growth factor receptor 2; test: Inhibition of VEGFR2 autophosphorylation by cell based assay
[36] = Chemical stability in HEPES buffer assessed as compound isomerization at pH 7.0 to 7.5 for 24 hrs at 37 degC; type: physicochemical; conditions: read-out: Activity
How it was run: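 Compound incubated in HEPES buffer at pH 7.0−7.5 for 24 h at 37 °C; read-out is the percentage isomerization to the C7′-C8′ E isomer.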

Mast/stem cell growth factor receptor Kit, sequence (P10721 whole entry): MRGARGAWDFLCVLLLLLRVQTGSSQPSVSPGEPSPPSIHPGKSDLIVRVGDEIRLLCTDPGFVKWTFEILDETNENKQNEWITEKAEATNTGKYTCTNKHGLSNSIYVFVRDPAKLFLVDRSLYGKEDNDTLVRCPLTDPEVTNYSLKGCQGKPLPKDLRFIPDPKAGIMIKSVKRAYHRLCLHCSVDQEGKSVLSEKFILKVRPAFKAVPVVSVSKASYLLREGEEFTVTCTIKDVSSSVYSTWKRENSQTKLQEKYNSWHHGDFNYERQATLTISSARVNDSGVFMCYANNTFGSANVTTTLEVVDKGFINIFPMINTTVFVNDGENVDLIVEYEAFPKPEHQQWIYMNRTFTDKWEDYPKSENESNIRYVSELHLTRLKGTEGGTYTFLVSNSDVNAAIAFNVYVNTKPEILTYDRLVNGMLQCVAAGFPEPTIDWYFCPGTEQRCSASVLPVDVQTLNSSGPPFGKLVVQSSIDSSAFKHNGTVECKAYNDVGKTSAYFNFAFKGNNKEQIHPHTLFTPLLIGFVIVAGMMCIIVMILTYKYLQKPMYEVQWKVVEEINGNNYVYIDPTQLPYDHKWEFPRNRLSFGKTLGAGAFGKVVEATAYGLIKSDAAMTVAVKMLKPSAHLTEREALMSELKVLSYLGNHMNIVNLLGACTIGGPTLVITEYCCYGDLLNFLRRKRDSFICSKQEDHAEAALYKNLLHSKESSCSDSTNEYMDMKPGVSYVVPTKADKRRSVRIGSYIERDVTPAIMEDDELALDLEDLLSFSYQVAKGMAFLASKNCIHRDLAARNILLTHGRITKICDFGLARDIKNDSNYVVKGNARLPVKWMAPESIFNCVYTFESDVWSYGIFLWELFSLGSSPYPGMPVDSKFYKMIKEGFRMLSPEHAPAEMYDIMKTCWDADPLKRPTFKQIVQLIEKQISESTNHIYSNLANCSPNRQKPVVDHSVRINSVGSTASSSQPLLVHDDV
Tyrosine-protein kinase Lck, sequence (P06239 whole entry): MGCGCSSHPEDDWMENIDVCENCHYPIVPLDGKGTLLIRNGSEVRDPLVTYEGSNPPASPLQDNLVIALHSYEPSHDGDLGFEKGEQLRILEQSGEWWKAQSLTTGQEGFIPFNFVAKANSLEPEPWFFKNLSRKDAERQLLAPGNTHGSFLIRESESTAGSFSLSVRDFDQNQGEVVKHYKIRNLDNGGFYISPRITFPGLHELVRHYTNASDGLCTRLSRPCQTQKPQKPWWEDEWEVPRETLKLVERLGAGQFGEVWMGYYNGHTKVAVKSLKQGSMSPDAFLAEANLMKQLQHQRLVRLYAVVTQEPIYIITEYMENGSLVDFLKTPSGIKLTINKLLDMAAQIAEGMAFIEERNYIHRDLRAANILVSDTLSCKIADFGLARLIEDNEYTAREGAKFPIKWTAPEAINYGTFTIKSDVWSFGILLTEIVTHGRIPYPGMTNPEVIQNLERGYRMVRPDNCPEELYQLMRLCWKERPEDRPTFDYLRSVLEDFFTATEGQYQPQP
Platelet-derived growth factor receptor alpha, sequence (P16234 24-1089 V561D limits assumed): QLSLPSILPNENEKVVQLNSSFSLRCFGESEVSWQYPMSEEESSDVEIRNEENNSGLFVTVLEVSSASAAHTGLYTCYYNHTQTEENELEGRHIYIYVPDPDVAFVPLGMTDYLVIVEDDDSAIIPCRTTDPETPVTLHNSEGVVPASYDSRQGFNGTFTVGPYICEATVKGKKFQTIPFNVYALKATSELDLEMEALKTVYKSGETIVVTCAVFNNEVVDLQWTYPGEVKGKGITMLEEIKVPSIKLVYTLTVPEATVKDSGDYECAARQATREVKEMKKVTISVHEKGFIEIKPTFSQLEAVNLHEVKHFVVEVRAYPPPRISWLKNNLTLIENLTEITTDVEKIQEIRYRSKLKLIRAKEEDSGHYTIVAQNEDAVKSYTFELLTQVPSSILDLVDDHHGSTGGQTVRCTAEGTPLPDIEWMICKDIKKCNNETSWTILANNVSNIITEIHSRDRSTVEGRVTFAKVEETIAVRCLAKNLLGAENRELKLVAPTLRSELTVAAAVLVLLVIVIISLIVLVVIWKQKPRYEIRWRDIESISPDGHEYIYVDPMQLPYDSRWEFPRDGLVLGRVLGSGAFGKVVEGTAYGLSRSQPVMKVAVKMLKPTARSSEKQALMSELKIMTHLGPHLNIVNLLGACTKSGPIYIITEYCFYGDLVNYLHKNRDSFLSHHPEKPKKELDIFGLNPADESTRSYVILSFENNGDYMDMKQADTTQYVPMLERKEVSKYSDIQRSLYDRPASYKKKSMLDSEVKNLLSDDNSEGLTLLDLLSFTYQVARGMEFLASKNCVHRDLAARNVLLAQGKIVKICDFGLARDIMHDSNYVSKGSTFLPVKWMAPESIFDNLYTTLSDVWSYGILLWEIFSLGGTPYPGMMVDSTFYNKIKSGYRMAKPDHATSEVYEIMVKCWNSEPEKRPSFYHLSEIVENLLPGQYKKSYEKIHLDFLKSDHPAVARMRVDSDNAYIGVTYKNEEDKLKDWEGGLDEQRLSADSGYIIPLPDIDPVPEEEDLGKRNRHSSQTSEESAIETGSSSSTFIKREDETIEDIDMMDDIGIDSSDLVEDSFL
T2 sequence (P35968 whole entry): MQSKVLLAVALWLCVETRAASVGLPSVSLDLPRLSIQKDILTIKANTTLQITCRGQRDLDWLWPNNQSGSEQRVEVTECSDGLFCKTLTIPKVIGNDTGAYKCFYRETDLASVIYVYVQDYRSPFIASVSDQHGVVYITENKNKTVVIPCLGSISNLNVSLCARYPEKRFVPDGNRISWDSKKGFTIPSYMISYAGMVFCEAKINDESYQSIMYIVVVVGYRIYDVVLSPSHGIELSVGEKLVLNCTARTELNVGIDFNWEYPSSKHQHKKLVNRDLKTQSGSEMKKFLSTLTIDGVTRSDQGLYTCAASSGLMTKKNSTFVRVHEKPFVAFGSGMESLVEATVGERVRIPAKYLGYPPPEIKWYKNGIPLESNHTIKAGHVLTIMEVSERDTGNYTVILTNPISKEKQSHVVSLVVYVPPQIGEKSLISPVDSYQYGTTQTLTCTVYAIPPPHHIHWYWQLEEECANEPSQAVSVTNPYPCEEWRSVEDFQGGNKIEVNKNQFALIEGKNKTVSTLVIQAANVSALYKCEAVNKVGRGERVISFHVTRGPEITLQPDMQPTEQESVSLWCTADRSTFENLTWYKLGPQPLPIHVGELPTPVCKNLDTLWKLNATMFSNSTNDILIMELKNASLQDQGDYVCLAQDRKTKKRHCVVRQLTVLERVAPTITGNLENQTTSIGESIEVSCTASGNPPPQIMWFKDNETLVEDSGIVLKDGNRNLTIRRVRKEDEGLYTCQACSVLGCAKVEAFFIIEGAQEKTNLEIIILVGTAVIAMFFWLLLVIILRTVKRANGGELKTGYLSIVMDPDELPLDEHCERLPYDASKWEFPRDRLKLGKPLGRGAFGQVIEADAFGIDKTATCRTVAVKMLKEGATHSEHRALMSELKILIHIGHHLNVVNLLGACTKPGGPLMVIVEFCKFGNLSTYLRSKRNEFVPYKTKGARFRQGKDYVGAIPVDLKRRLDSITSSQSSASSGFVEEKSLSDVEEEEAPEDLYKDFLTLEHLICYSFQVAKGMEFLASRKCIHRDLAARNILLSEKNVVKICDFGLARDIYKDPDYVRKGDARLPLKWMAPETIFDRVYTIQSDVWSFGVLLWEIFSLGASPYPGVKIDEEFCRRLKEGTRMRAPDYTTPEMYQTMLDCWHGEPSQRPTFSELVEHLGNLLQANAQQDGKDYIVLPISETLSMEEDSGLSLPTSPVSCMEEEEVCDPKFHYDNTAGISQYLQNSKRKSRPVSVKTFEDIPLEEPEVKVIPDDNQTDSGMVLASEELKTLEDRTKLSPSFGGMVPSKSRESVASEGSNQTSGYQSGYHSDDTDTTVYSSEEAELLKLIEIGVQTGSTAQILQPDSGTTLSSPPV
Proto-oncogene tyrosine-protein kinase receptor Ret, sequence (P07949 whole entry): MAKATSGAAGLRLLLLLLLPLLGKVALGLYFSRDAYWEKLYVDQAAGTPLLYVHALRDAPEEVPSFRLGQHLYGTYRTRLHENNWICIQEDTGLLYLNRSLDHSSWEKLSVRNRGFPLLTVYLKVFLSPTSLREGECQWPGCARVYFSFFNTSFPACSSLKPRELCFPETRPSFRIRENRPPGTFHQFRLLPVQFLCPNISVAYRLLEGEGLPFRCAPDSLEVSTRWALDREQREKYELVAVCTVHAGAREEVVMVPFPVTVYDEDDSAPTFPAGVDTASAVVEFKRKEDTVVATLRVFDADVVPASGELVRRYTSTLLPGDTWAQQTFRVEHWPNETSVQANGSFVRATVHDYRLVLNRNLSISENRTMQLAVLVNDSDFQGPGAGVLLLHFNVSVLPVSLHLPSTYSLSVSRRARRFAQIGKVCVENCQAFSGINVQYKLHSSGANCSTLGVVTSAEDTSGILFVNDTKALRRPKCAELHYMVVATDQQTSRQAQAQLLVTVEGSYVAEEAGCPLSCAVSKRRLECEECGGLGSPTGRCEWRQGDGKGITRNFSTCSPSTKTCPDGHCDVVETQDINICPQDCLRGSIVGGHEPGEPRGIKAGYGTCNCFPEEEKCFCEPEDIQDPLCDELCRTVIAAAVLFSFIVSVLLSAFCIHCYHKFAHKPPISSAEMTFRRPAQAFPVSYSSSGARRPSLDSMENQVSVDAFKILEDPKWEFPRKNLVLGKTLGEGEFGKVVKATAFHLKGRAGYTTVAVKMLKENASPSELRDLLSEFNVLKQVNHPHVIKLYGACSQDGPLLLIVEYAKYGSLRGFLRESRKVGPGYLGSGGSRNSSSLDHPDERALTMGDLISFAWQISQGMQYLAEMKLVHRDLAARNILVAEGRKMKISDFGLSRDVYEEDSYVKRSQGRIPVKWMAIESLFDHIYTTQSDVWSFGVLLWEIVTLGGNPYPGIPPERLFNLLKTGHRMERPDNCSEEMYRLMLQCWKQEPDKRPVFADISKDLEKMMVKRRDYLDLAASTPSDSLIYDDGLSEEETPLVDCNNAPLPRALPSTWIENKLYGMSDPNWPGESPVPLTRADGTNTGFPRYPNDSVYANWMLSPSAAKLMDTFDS

| SMILES | IC50 [3] [µM] | IC50 [4] [µM] | IC50 (Ephrin type-B receptor 4) [µM] | IC50 [5] [µM] | IC50 [6] [µM] | IC50 [7] [µM] | IC50 [8] [µM] | IC50 [9] [µM] | IC50 [10] [µM] | IC50 [11] [µM] | IC50 (Aurora kinase A) [µM] | IC50 [12] [µM] | IC50 [13] [µM] | IC50 [14] [µM] | IC50 [15] [µM] | IC50 [16] [µM] | IC50 (Ephrin type-A receptor 4) [µM] | IC50 [17] [µM] | IC50 [18] [µM] | IC50 [19] [µM] | also measured |
| --- | --- | --- | --- | --- | --- | --- | --- | --- | --- | --- | --- | --- | --- | --- | --- | --- | --- | --- | --- | --- | --- |
| COc1cc(O)c2c(c1)/C=C/C[C@H](O)[C@H](O)C(=O)/C=C\C[C@H](C)OC2=O |  |  |  |  |  |  |  |  |  |  |  |  |  |  |  |  |  |  |  |  | t1/2 (Plasma [1]): 20 min; t1/2 (Blood): 20 min; Stability (Plasma [2]): 50% |
| COc1cc(O)c2c(c1)CCC[C@H](O)CC(=O)/C=C\C[C@H](C)OC2=O | 0.763 | 6.4 | 7.4 | 0.673 | 4.7 | 0.15 | 0.00723 | 7.2 | 4.4 | 0.0058 | > 10 | > 10 | > 10 | > 10 | > 10 | > 10 | > 10 | > 10 | > 10 | > 10 | IC50 [20]: > 10 µM; IC50 [21]: > 10 µM; IC50 (Insulin receptor): > 10 µM; IC50 [22]: > 10 µM; IC50 [23]: > 10 µM; IC50 [24]: > 10 µM; IC50 [25]: > 10 µM; IC50 [26]: > 10 µM; IC50 [27]: > 10 µM; IC50 [28]: > 10 µM; IC50 [29]: > 10 µM; IC50 [30]: > 10 µM; IC50 [31]: > 10 µM |
| COc1cc(O)c2c(c1)CCC[C@H](O)CC(=O)/C=C/C[C@H](C)OC2=O | > 10 | > 10 | > 10 | 7.6 | > 10 |  | 0.18 | > 10 | > 10 | 0.19 |  |  |  |  |  |  |  |  |  |  |  |
| COc1cc(O)c2c(c1)CCCCCC(=O)/C=C\C[C@H](C)OC2=O | 3.5 | > 10 | > 10 | > 10 | > 10 | > 10 | 0.095 | > 10 | > 10 | 0.17 |  |  |  |  |  |  |  |  |  |  | IC50 [32]: 6.84 µM; IC50 [33]: > 10 µM |
| COc1cc(O)c2c(c1)CCC[C@H](O)[C@H](O)C(=O)/C=C\C[C@H](C)OC2=O | 0.763 | 0.95 | > 10 | 0.303 | 6.2 |  | 0.00238 | > 10 | 4.1 | 0.002 | > 10 | > 10 | > 10 | > 10 | > 10 | > 10 | > 10 | > 10 | > 10 | > 10 | IC50 [32]: 0.015 µM; IC50 [33]: 0.64 µM; IC50 [34]: > 10 µM; IC50 [20]: > 10 µM; IC50 [21]: > 10 µM; IC50 (Insulin receptor): > 10 µM; IC50 [22]: > 10 µM; IC50 [23]: > 10 µM; IC50 [24]: > 10 µM; IC50 [25]: > 10 µM; IC50 [26]: > 10 µM; IC50 [27]: > 10 µM; IC50 [28]: > 10 µM; IC50 [29]: > 10 µM; IC50 [30]: > 10 µM; IC50 [35]: 0.057 µM; degraded at 24 h [36]: < 1%; IC50 [31]: > 10 µM |
